Results published in ChEMBL document CHEMBL4837197, “A novel Hsp70 inhibitor specifically targeting the cancer-related Hsp70-Bim protein-protein interaction” (Eur J Med Chem, 2021).
Values belong to the molecule of their own block, whether it stands above or below them. Active and inactive are the calls of the source. The rule behind the calls is not given here.

What was measured:
[1] = Inhibition of FAM-Bim peptide binding to human Hsp70 NBD (1 to 383) measured after 30 mins by fluorescence polarization assay
Procedure, shortened: (§1)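 Fluorescence polarization competition. Serial dilutions of compound added to protein–probe mixture in buffer containing 0.02% sodium azide, incubated 30 min, then polarization read. Control values subtracted. IC50 from the competitive inhibition curve of polarization versus compound concentration.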

[2] = target: Apoptosis regulator Bcl-2 (Homo sapiens, UniProt P10415); test: Inhibition of FAM-Bim peptide binding to human Bcl-2 (2 to 206) measured after 30 mins by fluorescence polarization assay; procedure, shortened: as §1
Apoptosis regulator Bcl-2, sequence (P10415 whole entry): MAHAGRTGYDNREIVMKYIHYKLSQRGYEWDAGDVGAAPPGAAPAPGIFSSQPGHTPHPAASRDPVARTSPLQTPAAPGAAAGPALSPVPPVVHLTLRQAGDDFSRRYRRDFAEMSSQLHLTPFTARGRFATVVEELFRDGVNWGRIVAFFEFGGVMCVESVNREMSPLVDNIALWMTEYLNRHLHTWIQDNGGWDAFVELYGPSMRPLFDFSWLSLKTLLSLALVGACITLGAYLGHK

[3] = target: Heat shock cognate 71 kDa protein (Homo sapiens) (UniProt P11142); test: Competitive binding affinity to Hsc70 in human BV-173 cell lysate up to 10 uM by pull-down/Western blot analysis; type: subcellular; conditions: dose microM <=10
Heat shock cognate 71 kDa protein (Homo sapiens), sequence (P11142 2-646 limits assumed): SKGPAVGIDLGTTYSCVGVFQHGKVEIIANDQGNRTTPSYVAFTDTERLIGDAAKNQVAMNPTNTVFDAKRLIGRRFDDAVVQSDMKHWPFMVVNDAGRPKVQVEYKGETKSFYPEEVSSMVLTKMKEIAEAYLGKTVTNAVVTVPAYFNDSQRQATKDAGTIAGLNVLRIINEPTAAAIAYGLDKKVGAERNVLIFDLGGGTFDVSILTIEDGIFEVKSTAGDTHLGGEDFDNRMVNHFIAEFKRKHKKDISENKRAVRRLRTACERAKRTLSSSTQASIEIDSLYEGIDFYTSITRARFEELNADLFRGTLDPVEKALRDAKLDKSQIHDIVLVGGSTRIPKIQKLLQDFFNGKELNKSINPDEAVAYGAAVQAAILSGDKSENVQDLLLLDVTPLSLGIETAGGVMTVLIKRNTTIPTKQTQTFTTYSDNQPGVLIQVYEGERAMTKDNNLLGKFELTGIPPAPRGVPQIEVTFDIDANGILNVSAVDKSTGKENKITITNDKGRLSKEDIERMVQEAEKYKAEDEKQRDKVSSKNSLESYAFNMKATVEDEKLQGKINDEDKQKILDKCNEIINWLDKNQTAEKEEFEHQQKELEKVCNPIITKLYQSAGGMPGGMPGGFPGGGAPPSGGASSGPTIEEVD
Procedure, shortened: (§2)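 BV173 cell lysate incubated with biotin-clickable affinity probe, with or without competitor. Probe-bound proteins pulled down on streptavidin/avidin agarose after click reaction. Beads washed with 0.1% SDS and PBS, boiled 15 min in SDS loading buffer. Hsp70, Hsc70 and Mortalin detected by Western blot.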

BV-173 [4] = test: Inhibition of Hsp70/Bim protein protein interaction in human BV-173 cells assessed as decrease in Akt expression at 3 uM by Western blot analysis; type: cell-based
Procedure, shortened: (§3)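 BV173 and KCL22 cells treated at 3 µM, with DMSO as vehicle. Lysed in RIPA with protease/phosphatase inhibitor for 30 min on ice and protein measured by BCA. 150–250 µg resolved by SDS-PAGE and blotted for AKT, pAKT, Raf-1 and pRaf-1, with β-actin loading control.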

BV-173 [5] = test: Inhibition of Hsp70/Bim protein protein interaction in human BV-173 cells assessed as decrease in Raf-1 expression at 3 uM by Western blot analysis; type: cell-based; procedure, shortened: as §3
BV-173 [6] = test: Inhibition of Hsp70/Bim protein protein interaction in human BV-173 cells assessed as decrease in Akt phosphorylation at 3 uM by Western blot analysis; type: cell-based; procedure, shortened: as §3
BV-173 [7] = test: Induction of apoptosis in human BV-173 cells by AnnexinV-FITC/PI staining based flow cytometric analysis; type: functional, cell-based
Procedure, shortened: (§4)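 Cells treated with inhibitor for 48 h (DMSO stocks diluted in medium), washed in PBS with 1% bovine calf serum, stained with FITC–Annexin V (1:40) for 10 min in the dark at room temperature, and analysed by flow cytometry. EC50 is the concentration giving 50% apoptosis. Culture conditions: BV173 and KCL22 in RPMI 1640, HEK293 in DMEM, BaF3 in RPMI 1640 with 10 ng/ml mouse IL-3, all with 10% FBS at 37 °C, 5% CO2.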

BV-173 [8] = test: Induction of apoptosis in human BV-173 cells transfected with Hsp70 shRNA assessed as cleaved PARP at 3 uM by Western blot analysis; type: functional, cell-based
Procedure, shortened: (§5)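 Stable non-silencing, Hsp70 or Bim shRNA BV173 clones treated at 3 µM. Lysed in RIPA with protease/phosphatase inhibitors, 150–250 µg protein resolved by SDS-PAGE, and PARP cleavage detected by immunoblot. n = 3 independent samples.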

BV-173 [9] = test: Inhibition of Hsp70/Bim protein protein interaction in human BV-173 cell lysate at 1 to 5 uM by co-IP/Western blot analysis; type: subcellular; conditions: dose 1-5 µM
Procedure, shortened: (§6)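 BV173 cells treated at 0, 1, 3 and 5 µM. Immunoprecipitated with sepharose beads for 2 h at 4 °C. Hsp70, Bim and Bag3 probed by Western blot with β-actin as loading control.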

BV-173 [10] = test: Inhibition of Hsp70/Bag3 protein protein interaction in human BV-173 cell lysate at 1 to 5 uM by co-IP/Western blot analysis; type: subcellular; conditions: dose 1-5 µM; procedure, shortened: as §6
[11] = Binding affinity to human Hsp70 NBD (1 to 383) assessed as dissociation constant measured by isothermal titration calorimetry assay
Procedure, shortened: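 ITC: binding isotherms integrated to give enthalpy change against ligand molar ratio, fitted with a one-set-of-sites model. Kd taken from the slope of the central linear part of the fractional saturation curve. Three independent experiments.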

BV-173 [12] = test: Induction of apoptosis in human BV-173 cells transfected with Bim shRNA assessed as cleaved PARP at 3 uM by Western blot analysis; type: functional, cell-based; procedure, shortened: as §5
KCL-22 [13] = test: Inhibition of Hsp70/Bim protein protein interaction in human KCL-22 cells assessed as decrease in Akt phosphorylation at 3 uM by Western blot analysis; type: cell-based; procedure, shortened: as §3
KCL-22 [14] = test: Inhibition of Hsp70/Bim protein protein interaction in human KCL-22 cells assessed as decrease in Raf-1 expression at 3 uM by Western blot analysis; type: cell-based; procedure, shortened: as §3
Homo sapiens = species on record: Homo sapiens; test: Inhibition of BimBH3-stimulated human HSP70 ATPase activity
KCL-22 [15] = test: Induction of apoptosis in human KCL-22 cells by AnnexinV-FITC/PI staining based flow cytometric analysis; type: functional, cell-based; procedure, shortened: as §4
BV-173 [16] = test: Induction of apoptosis in human BV-173 cells transfected with Bim shRNA at 3 uM by AnnexinV staining method; type: functional, cell-based
Procedure, shortened: (§7)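 Stable clones of BV173 carrying non-silencing, Hsp70 or Bim shRNA, treated at 3 µM for 48 h. Apoptosis scored by Annexin V-FITC staining and flow cytometry. n = 3 independent samples, mean ± s.e.m.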

BV-173 [17] = test: Competitive binding affinity to HSP70 in human BV-173 cell lysate by pull-down/Western blot analysis; type: subcellular; procedure, shortened: as §2
HEK293 = test: Induction of apoptosis in human HEK293 cells by AnnexinV-FITC/PI staining based flow cytometric analysis; type: cell-based; procedure, shortened: as §4
BV-173 [18] = test: Inhibition of Hsp70/Bim protein protein interaction in human BV-173 cells assessed as decrease in Raf-1 phosphorylation at 3 uM by Western blot analysis; type: cell-based; procedure, shortened: as §3
KCL-22 [19] = test: Inhibition of Hsp70/Bim protein protein interaction in human KCL-22 cells assessed as decrease in Akt expression at 3 uM by Western blot analysis; type: cell-based; procedure, shortened: as §3
[20] = target: Stress-70 protein, mitochondrial (Homo sapiens) (UniProt P38646); test: Competitive binding affinity to Mortalin in human BV-173 cell lysate up to 10 uM by pull-down/Western blot analysis; type: subcellular; conditions: dose microM <=10; procedure, shortened: as §2
Stress-70 protein, mitochondrial (Homo sapiens), sequence (P38646 whole entry): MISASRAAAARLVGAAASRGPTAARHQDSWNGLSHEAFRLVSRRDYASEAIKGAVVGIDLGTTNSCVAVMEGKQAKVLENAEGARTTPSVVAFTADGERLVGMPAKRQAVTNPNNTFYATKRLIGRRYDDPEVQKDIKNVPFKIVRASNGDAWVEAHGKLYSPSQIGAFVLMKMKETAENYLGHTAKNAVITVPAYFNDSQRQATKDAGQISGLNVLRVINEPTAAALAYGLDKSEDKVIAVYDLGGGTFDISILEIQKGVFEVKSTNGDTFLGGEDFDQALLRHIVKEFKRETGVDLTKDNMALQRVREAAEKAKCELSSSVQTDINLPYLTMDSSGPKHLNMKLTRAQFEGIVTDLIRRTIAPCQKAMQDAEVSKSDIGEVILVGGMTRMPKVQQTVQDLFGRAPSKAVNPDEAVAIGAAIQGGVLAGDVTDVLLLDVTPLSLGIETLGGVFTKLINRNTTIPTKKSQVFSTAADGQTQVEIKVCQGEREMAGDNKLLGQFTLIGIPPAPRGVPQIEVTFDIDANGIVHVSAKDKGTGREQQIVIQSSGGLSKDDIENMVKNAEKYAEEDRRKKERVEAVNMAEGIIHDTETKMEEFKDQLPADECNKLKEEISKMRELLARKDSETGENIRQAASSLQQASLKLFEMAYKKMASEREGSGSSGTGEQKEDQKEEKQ

BV-173 [21] = test: Induction of apoptosis in human BV-173 cells transfected with Hsp70 shRNA at 3 uM by AnnexinV staining method; type: functional, cell-based; procedure, shortened: as §7
KCL-22 [22] = test: Inhibition of Hsp70/Bim protein protein interaction in human KCL-22 cells assessed as decrease in Raf-1 phosphorylation at 3 uM by Western blot analysis; type: cell-based; procedure, shortened: as §3
BaF3 = test: Induction of apoptosis in mouse BaF3 cells by AnnexinV-FITC/PI staining based flow cytometric analysis; type: cell-based; procedure, shortened: as §4

Structure (SMILES): CC1(C)CCC(CN2CCN(c3ccc(C(=O)NS(=O)(=O)c4ccc(NCC5CCOCC5)c([N+](=O)[O-])c4)c(Oc4cnc5[nH]ccc5c4)c3)CC2)=C(c2ccc(Cl)cc2)C1 [VENETOCLAX]
- IC50 [1]: > 20 µM

Structure (SMILES): N#CC1=C(C#N)c2ccc(NCc3ccccc3)c3cccc(c23)C1=O
- IC50 [2]: 14.8 µM
- IC50 [1]: 18.5 µM

Structure (SMILES): N#CC1=C(NCc2ccccc2)c2ccc(SC3CCCCC3)c3cccc(c23)C1=O
- IC50 [2]: 5.2 µM
- IC50 [1]: 10.5 µM

Structure (SMILES): CC(C)c1ccc(Sc2ccc3c4c(cccc24)C(=O)C(C#N)=C3C#N)cc1
- IC50 [2]: 2.8 µM
- IC50 [1]: 4.4 µM

Structure (SMILES): N#CC1=C(NCC2CCCCC2)c2ccc(SC3CCCCC3)c3cccc(c23)C1=O
- IC50 [2]: 4.8 µM
- IC50 [1]: 8.4 µM

Structure (SMILES): N#CC1=C(C#N)c2ccc(Sc3ccccc3)c3cccc(c23)C1=O
- IC50 [2]: 1.8 µM
- IC50 [1]: 7.7 µM

Structure (SMILES): N#CC1=C(C#N)c2ccc(Sc3ccc(Br)cc3)c3cccc(c23)C1=O
- IC50 [2]: 0.7 µM
- IC50 [1]: 2.5 µM

Structure (SMILES): COc1ccc(Sc2ccc3c4c(cccc24)C(=O)C(C#N)=C3C#N)cc1
- IC50 [2]: 6.1 µM
- IC50 [1]: 4.5 µM

Structure (SMILES): CCCCNC1=C(C#N)C(=O)c2cccc3c(SC4CCCCC4)ccc1c23
- IC50 [2]: 16 µM
- IC50 [1]: 13.2 µM

Structure (SMILES): N#CC1=C(NCCN2CCOCC2)c2ccc(SC3CCCCC3)c3cccc(c23)C1=O
- Activity [3]: Active
- inhibition (BV-173 [4]): Active
- inhibition (BV-173 [5]): Active
- inhibition (BV-173 [6]): Active
- EC50 (BV-173 [7]): 1.4 µM
- Activity (BV-173 [8]): Active
- inhibition (BV-173 [9]): Active
- inhibition (BV-173 [10]): inactive
- Kd [11]: 0.96 µM
- Activity (BV-173 [12]): Active
- inhibition (KCL-22 [13]): Active
- inhibition (KCL-22 [14]): Active
- inhibition (Homo sapiens): Active
- EC50 (KCL-22 [15]): 2.6 µM
- IC50 [2]: 18.7 µM
- IC50 [1]: 0.45 µM
- Activity (BV-173 [16]): Active
- Activity (BV-173 [17]): Dose-Dependent Effect
- EC50 (HEK293): > 15 µM
- inhibition (BV-173 [18]): Active
- inhibition (KCL-22 [19]): Active
- Activity [20]: Active
- Activity (BV-173 [21]): Active
- inhibition (KCL-22 [22]): Active
- EC50 (BaF3): > 15 µM

More lines, now with the values ahead:

- IC50 [2]: 13.5 µM
- IC50 [1]: 1 µM
Structure (SMILES): N#CC1=C(NCCC(N)=O)c2ccc(SC3CCCCC3)c3cccc(c23)C1=O

- IC50 [2]: > 20 µM
- IC50 [1]: > 20 µM
Structure (SMILES): N#CC1=C(C#N)c2ccc(NC3CCCCC3)c3cccc(c23)C1=O

- IC50 [2]: 8.6 µM
- IC50 [1]: 1.7 µM
Structure (SMILES): N#CC1=C(C#N)c2ccc(SC3CCCCC3)c3cccc(c23)C1=O

- IC50 [2]: 9.6 µM
- IC50 [1]: 0.81 µM
Structure (SMILES): N#CC1=C(NCCO)c2ccc(SC3CCCCC3)c3cccc(c23)C1=O

- IC50 [2]: 8.4 µM
- IC50 [1]: 3.2 µM
Structure (SMILES): N#CC1=C(C#N)c2ccc(SC3CCCC3)c3cccc(c23)C1=O

- IC50 [2]: 0.8 µM
- IC50 [1]: > 20 µM
Structure (SMILES): N#CC1=C(C#N)c2ccc(N3CCSCC3)c3cccc(c23)C1=O

- IC50 [2]: > 20 µM
- IC50 [1]: 15.2 µM
Structure (SMILES): N#CC1=C(C#N)c2ccc(NCCO)c3cccc(c23)C1=O
